In the RNAGym collection of RNA variant scans (doi:10.1126/science.aae0568) one finds yeast fitness data, which are given here for 167 variants.

Fewer inactive variants are shown than the library holds.

To fix the notation:
B1: tRNA (parent)
chain: GUUCCGUUGGCGUAAUGGUAACGCGUCUCCCUCCUAAGGAGAAGACUGCGGGUUCGAGUCCCGUACGGAACG

In the data set the parent is B1. Briefly: yeast fitness relative to wild type (ratio to wild type); higher = fitter; tRNA-Arg(CCU), competitive growth, 37 C, YPD. The essentials: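 A pool of Saccharomyces cerevisiae strains, each with a tRNA-Arg(CCU) gene variant at the native genomic locus, was competed in YPD at 37°C for 24 hours across six parallel replicates. The variants had been chemically synthesised at a 3% per-site mutation rate over 69 sites, and gene amplicons before and after competition were read by 100-nucleotide paired-end sequencing. Darwinian fitness relative to wild type rested on changes in genotype frequencies. Genotypes required ≥ 100 starting reads, and estimates < 0.5 were set to 0.5.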
For the variant C31U C49A, the yeast fitness worked out at 0.783.
For C46G C61G A65C, the yeast fitness came to 0.574.
The result for U7G A14U C30A reads at most 0.5; that for U7G G9C G50C, 0.668; that for C11U C31G C34G A43U G68C, 0.571.
As to C22G C31G U54A C61G A69C, the yeast fitness is at most 0.5.
As to G10C A65C, the yeast fitness is 0.76.
Turning to U3C U16C C49G, the yeast fitness was at most 0.5.
Regarding U3C A70U, the yeast fitness was found to be 1.01.
The result for G9C A14U A42G reads at most 0.5.
The result for U2A C31U A37U reads at most 0.5; that for U2A G9C U13A A15G C33A A37U G50C C61U, 0.58; that for G9C G17A C27U, at most 0.5.
On to C5G U28G C31U G51A U54A U59A, for which the yeast fitness came out at 0.522.
Take C4U G17C G18C C22A C60A C66U: the yeast fitness is at most 0.5.
For C5A C11G C24A C55U G63C, the yeast fitness is at most 0.5.
C30G A36G: the yeast fitness stood at 0.679.
As for G41A G48C C49U G68A, the figure is at most 0.5.
The result for A42C C55A A65U reads at most 0.5; that for G56C A57G, 0.706.
On to G9A G38C C66U, for which the yeast fitness was at most 0.5.
In the case of A15G G23C G38C G52C U54C G58A, the yeast fitness is at most 0.5.
As for U13C A45C, the figure is 0.853; as for U28G A36G A45G A69U, 0.825.
For the variant C5G G6A C29U C31G C33G G38A U59G, the yeast fitness is at most 0.5.
As for U26C U28A A65U, the figure is 0.524.
The result for U3G G17C C31A U35C A45U reads at most 0.5; that for G18C C24G A36C G38C U54C G58C, at most 0.5; that for U28A A65G, 0.791.
As for A14G G17C A36C G48A C49G G51A A70C, the figure is at most 0.5.
U19C U26C G41C A43U A57G: the yeast fitness was at most 0.5.
On to C5U A15U A20C C55A, for which the yeast fitness is at most 0.5.
C22A C30U C31G: the yeast fitness was 0.551.
For C11U U16A C22A C24G A45U U47A, the yeast fitness is at most 0.5.
In the case of A20G U53C, the yeast fitness stood at 0.682.
In the case of C11U C22G C30U U54C, the yeast fitness was at most 0.5.
As for U2C U3C C34U, the figure is 0.571; as for G9A C11U A36C A57G A65U, at most 0.5; as for U13C C33A G41A A45C U59C A65U, at most 0.5.
Turning to G23C A37G, the yeast fitness is at most 0.5.
As for C11U A21U C27A, the figure is 0.576; as for G18A C34U, at most 0.5.
The result for A14C A45C C49G U54C C66U reads at most 0.5; that for C5G U35A C49A G51C, at most 0.5; that for C29G C49A U64A, at most 0.5.
The result for C30U C46G G52A reads 0.6; that for U8C U13G C22U, 0.529.
As to U16G C34G A42G C49G U64A, the yeast fitness is at most 0.5.
C24G G39C C60U A65U: the yeast fitness was at most 0.5.
As to G25A C30G C49U, the yeast fitness is 0.594.
As for U3C C4A G17A G41A C66U, the figure is at most 0.5; as for U7C G12A A20C A21G C24A C27A A36C, at most 0.5.
The result for U2A G6C C29A U59G reads 0.603; that for A37C C46G, 0.947.
As for C4G A14U U59G, the figure is at most 0.5; as for G23C C34G C55G, at most 0.5; as for U8A G18A C30G A40C U47C G52A, at most 0.5.
For C4U A36C, the yeast fitness was determined as 0.542.
On to G9A G23A G25C U28C, for which the yeast fitness is at most 0.5.
The result for G6C A15C C46A reads 0.504.
The result for U7G A36U reads 0.777.
The result for G10C C29A C33A G52A reads 0.57; that for G9A A42G, 0.96.
Turning to C4U U7A A20G G23A U26G, the yeast fitness is at most 0.5.
Consider G6A C34G G68A, for which the yeast fitness turned out to be 0.556.
The result for G12C A40G reads 0.683.
The result for C29G G44A G58C reads at most 0.5; that for C24G C27U C62U A70U, at most 0.5.
Turning to C11A A42C C46G C60A, the yeast fitness is at most 0.5.
As for C30U C46U A65C, the figure is 0.658; as for G23C U32A C66U, at most 0.5; as for C27A A37G U53A, at most 0.5.
The result for C22G C27A A43C reads 0.587; that for A14C U28A U53G, 0.57.
For the variant A42C G51A, the yeast fitness is 0.849.
As for G10C C46U, the figure is 0.611; as for U8C C33A C55G A69C, at most 0.5.
The result for G25C U54G reads 0.581.
Consider C5G A14C G18A A43G A45C C46U A57G, for which the yeast fitness was at most 0.5.
The result for U32C C33U A42U A57G reads at most 0.5; that for C4U A15C A70U, 0.573; that for A21G C60A, 0.577.
As for U26C G63A, the figure is 0.916; as for G23C C27G C31G, 0.608; as for G12C A20U C30U C55U C66U, 0.551.
With U2C U28C A37U U53A, the yeast fitness turned out to be 0.547.
The result for C29G U59G U64C reads 0.549; that for G41C C46A C55G, at most 0.5.
The result for G52C C55U G63A A65U reads at most 0.5; that for C11A C31U G41C A43C C60G, at most 0.5; that for U19C A36C U47A G48C U54G A65C, at most 0.5.
As for C31U G67U A69G, the figure is 0.747; as for C11A A21U C55U, 0.788.
Take U3C G12A A14U U54A A57U: the yeast fitness is at most 0.5.
On to A37C C55A C60G G63C, for which the yeast fitness is at most 0.5.
For the variant C29U C31U G41C, the yeast fitness was at most 0.5.
As for C5A U32C A36C G51A, the figure is 0.59; as for A15U, 0.885; as for C30U U35A G63C A65C, at most 0.5.
Turning to U3C G63A, the yeast fitness came to 0.909.
A14C C30U G58A: the yeast fitness was at most 0.5.
With G6A A14C A42U G63C, the yeast fitness was at most 0.5.
For the variant G6A A57U, the yeast fitness is 0.629.
Regarding C5U U19C C55A G58C, the yeast fitness was at most 0.5.
With U26G G52A G68U, the yeast fitness is at most 0.5.
As for A14G C24G G50A C55G, the figure is at most 0.5; as for U47A G51A C55U, 0.642.
As for C11U A45U G58C A69C, the figure is at most 0.5; as for U7A U16C G23A C24U U35A C60A A69C, at most 0.5; as for C31U A42U C62A, 0.615.
For C11G C49U C62U, the yeast fitness was found to be 0.535.
As for A21C A40G, the figure is 0.818; as for A37C A57U U59C, at most 0.5; as for C60G C61A A69G, 0.586.
As for U16G A37G G51C C62G, the figure is at most 0.5.
Turning to U2A U13A U35G, the yeast fitness is at most 0.5.
For C22G A37G, the yeast fitness was found to be 0.697.
The result for U16A G18C A20G C22U U54G C55A reads 0.512.
The result for A37U G38C reads 0.557.
As for C46G G48C, the yeast fitness stood at 1.02.
For A14U U47A G56A, the yeast fitness was at most 0.5.
For U7A C11A C30U U32A, the yeast fitness was at most 0.5.
As to C24G C30U A43U, the yeast fitness came to 0.549.
The result for U13G U32G A45G C49U A70U reads at most 0.5; that for U2G G50C U59A, 0.547.
The result for C4A A65G A69U reads 0.617; that for U19G C61U, 0.77.
With U26C C27U A57G, the yeast fitness turned out to be 0.725.
For the variant C11A A45C U53C, the yeast fitness worked out at 0.645.
The result for C30A A37C reads 0.772; that for C11A U32C A65U, 0.565.
Take C22U C24G C55U: the yeast fitness was at most 0.5.
As for U3C C55U, the figure is 0.687.
As for A40U A43G A65U, the figure is 0.675; as for G56A C62G, 0.643.
For U2C G18A U28C A42C G56C A65C, the yeast fitness came out at 0.61.
The result for G6C C24U C46G reads 0.586; that for C30A A36G G67C, 0.537.
As for C61A G63C, the figure is 0.618.
C22A A37U G44A A70G: the yeast fitness is at most 0.5.
Take G48C A57G G63A: the yeast fitness is at most 0.5.
Turning to A14G C24G C31U C55G G63C, the yeast fitness was at most 0.5.
For C31G A36U G48A A57C, the yeast fitness is at most 0.5.
As for G48A G67C, the figure is 1.02.
Consider G12A A21C G23A C46G U53C, for which the yeast fitness was at most 0.5.
The result for A14C C22G reads 0.701.
The result for C11U A42C A69U reads 0.773; that for A20G C33U C61G G68C, at most 0.5; that for G6A U19A G44A, at most 0.5.
As for A20U G48A, the figure is 0.922; as for C4A U16C, 0.702.
In the case of A15G C30U C31A A36C, the yeast fitness is at most 0.5.
On to C11U G23C C31G C60G A65U, for which the yeast fitness is at most 0.5.
As for G6C U7G A43U A65C, the figure is 0.825; as for U2G U3C A20G C33U G39A, at most 0.5; as for C4A G6A C11A C22U C29U C55A G68U, at most 0.5.
For the variant C30A U54A A57C, the yeast fitness was 0.548.
The result for G38C U53C A57U reads at most 0.5; that for C5U C34A C55G A69U, at most 0.5.
The result for U2A C5G A40G reads 0.564; that for A45C C46G G51C, 0.546.
The result for C5U G10A A21G G39A G48C reads 0.598.
Take U26C C46A: the yeast fitness was 0.882.
With C5U A20U U28G U32G C34G, the yeast fitness is at most 0.5.
Turning to G9C G10C A36C G39C G48A, the yeast fitness is 0.512.
As for G9A A45U U64C, the figure is 0.57; as for U8A C24G, at most 0.5.
